High-throughput results from PubChem.
HTR1E agonist: agonists of human 5-HT1E serotonin receptor | P28566 | CHO 5-HT1E Ga15 NFAT-bla reporter, FRET; 0% DMSO wells, 100% control agonist wells | activation, % at 6 µM | 65,000 compounds, 0.69% hits | AID 574;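 active = activation above a set limit, the screen-wide mean activation plus 3 SD, cut at about 8.5% in these data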
HTR1A agonist: activates the human 5-HT1a serotonin receptor | 65,000 compounds, 0.56% hits | activation, % at 10 µM | CHO 5-HT1a Ga15 NFAT-bla reporter, FRET ratio; 0% basal, 100% maximal reference agonist;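 active = activation above the screen-wide mean activation plus 3 SD, cut at about 19% in these data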
HTR1E antagonist: blocks the human 5-HT1E serotonin receptor; CHO 5-HT1E Ga15 NFAT-bla reporter, FRET, antagonist; P28566; inhibition, % at 6 µM; 65,000 compounds, 0.99% hits;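 active = inhibition above a set limit, the mean inhibition across every tested compound plus 3 SD, cut at about 29% in these data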;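 note: signal is the 460 over 535 nm emission ratio of beta-lactamase substrate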
S1P3 agonist: activates the human S1P3 receptor; S1P3 NFAT-BLA reporter cells, agonism, FRET ratio; relative to 1 µM S1P, basal subtracted; 60,000 compounds, 0.1% hits; activation, % at 4.5 µM; Q99500;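 active = activation above the screen-wide mean plus 3 SD, cut at about 4.5% in these data, passing the limit was not always enough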
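Material: Human S1P3 NFAT-BLA reporter CHO cells | Incubation: Overnight plating, 4 h compound 37 °C, 2 h substrate RT | Signal: FRET β-lactamase substrate fluorescence, excitation 405 nm, 460/535 nm emission ratio, background-subtracted | Compound: 4.5 µM final, single dose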
5HT1a antag: antagonists of human 5-HT1a serotonin receptor. CHO 5-HT1a Ga15 NFAT-bla reporter, antagonist mode. inhibition, % at 10 µM. 62,000 compounds, 0.68% hits;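 active = inhibition above the mean of all tested compounds plus 3 SD, cut at about 43% in these data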;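 note: receptor stimulated by 5-CT agonist at 100 nM near EC80; beta-lactamase reporter measured by ratiometric fluorescence of a cleavable substrate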
S1P1 ag pot: activates or potentiates agonism at human S1P1 receptor; activation, % at 9.5 µM; S1P1 CRE-bla cells, forskolin, beta-lactamase FRET, potentiator mode; S1P1 agonist co-added at EC20, 2 nM; 100% = saturating reference agonist, 0% = basal; AID 449; 56,000 compounds, 0.57% hits;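 active = activation above a cutoff set at the mean activation of all tested compounds plus 3 SD, cut at about 54% in these data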;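 note: forskolin at 4 µM as EC80 and the EC20 agonist is SEW2871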
Target sequence (P21453 whole entry, looked up): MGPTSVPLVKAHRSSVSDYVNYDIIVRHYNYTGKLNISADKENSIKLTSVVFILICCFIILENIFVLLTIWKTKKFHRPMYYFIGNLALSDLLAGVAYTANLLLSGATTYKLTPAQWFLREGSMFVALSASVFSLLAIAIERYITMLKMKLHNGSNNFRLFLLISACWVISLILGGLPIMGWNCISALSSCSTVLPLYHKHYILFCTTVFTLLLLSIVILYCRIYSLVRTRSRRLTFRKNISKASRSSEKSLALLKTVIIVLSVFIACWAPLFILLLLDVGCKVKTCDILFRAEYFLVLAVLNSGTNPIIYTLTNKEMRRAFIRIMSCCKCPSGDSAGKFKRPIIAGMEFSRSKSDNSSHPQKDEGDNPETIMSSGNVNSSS
Large screens that a line does not name were inactive. Shown are actives, neighbours in structure and some others; about 3% of the full set was active somewhere.

COc1ccc(-c2cnnn2-c2ccc(NC(=O)c3ccco3)cc2)cc1OC	HTR1E antagonist 47 (no result: S1P3 agonist, S1P1 ag pot)
Cc1cccc(C)c1NC(=O)N1CCC(c2nc3ccccc3o2)CC1	none
CCOc1cc(-c2nc(-c3ccc(OC)cc3)no2)cc(OCC)c1OCC	none
CCCCOc1ccccc1C1C(C(=O)OC)=CN(CC)C=C1C(=O)OC	HTR1A agonist 39.5
O=C(NCc1cccnc1)NC1(c2ccccc2)CC1	none
COc1ccc(S(=O)(=O)Nc2ccc(S(=O)(=O)N3CCOCC3)cc2)cc1	none (no result: S1P3 agonist, S1P1 ag pot)
Cc1sc(-n2c(C)cc(/C=N/n3cnnc3)c2C)c(C#N)c1C	none (no result: 5HT1a antag)
COc1c(C)cc(Br)cc1C(=O)Nc1cccc(-c2nc3ncccc3o2)c1	HTR1A agonist 66
COc1ccccc1-c1cc(C(F)(F)F)nc(S(=O)(=O)CCCC(=O)Nc2cc(C)on2)n1	HTR1E antagonist 45.7
